Results on 15 compounds are retold here after ChEMBL document CHEMBL3244397, “New dopaminergic and potential anti-parkinson compounds, N,N-disubstituted beta-(3,4-dihydroxyphenyl)ethylamines” (J Med Chem, 1978).

The subject of data set [1] is Mus musculus. In words: Antiparkinsonian activity in caudectomized mouse assessed as onset of curvature at 0.174 umol/g, ip. In kind it is functional. The gist of the method: (§1)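 Hydrochlorides in 0.9% saline (0.4-0.6 mL) were given ip in random groups of six, with 5-6-day intervals between retests. A blinded observer recorded onset and duration of asymmetric posture; mean and SE per six mice.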

The subject of data set [2] is Mus musculus. The data set is described as follows: Antiparkinsonian activity in caudectomized mouse assessed as onset of curvature at 0.348 umol/g, ip. In kind it is functional. The gist of the method: as §1
Data set [3] relates to Mus musculus. The data set is described as follows: Antiparkinsonian activity in caudectomized mouse assessed as duration of curvature at 0.348 umol/g, ip. In kind it is functional. In short, it runs like this: as §1
In data set [4] the test system is Mus musculus. In words: Antiparkinsonian activity in caudectomized mouse assessed as duration of curvature at 0.087 umol/g, ip. In kind it is functional. The gist of the method:
as §1

Data set [5] deals with Mus musculus. The data set is described as follows: Antiparkinsonian activity in caudectomized mouse assessed as duration of curvature at 0.174 umol/g, ip. In kind it is functional. The gist of the method:
as §1

The test system of data set [6] is Mus musculus. The data set is described as follows: Antiparkinsonian activity in caudectomized mouse assessed as onset of curvature at 0.087 umol/g, ip. It is filed as functional. In short, it runs like this: as §1
The test system of data set [7] is Rattus norvegicus. In words: Antiparkinsonian activity in Nigra-lesioned rat assessed as number of turns per 45 mins at 0.087 umol/g, ip. In kind it is functional. In short, it runs like this: (§2)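 Male Sprague-Dawley rats given 6-hydroxydopamine stereotaxically into the right substantia nigra. Used ≥4 weeks later if they turned away from the lesion after la (1.0 µg/g). The same six rats were dosed ip at 5-day intervals as hydrochloride in 0.9% saline; a saline-injected rat served as control. Turns were counted in automatic rotometers; mean and SE of total turns and duration.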

The test system of data set [8] is Mus musculus. The data set is described as follows: Antiparkinsonian activity in caudectomized mouse assessed as duration of curvature at 0.435 umol/g, ip. It is filed as functional. In short, it runs like this:
as §1

For data set [9], the system named is Rattus norvegicus. In words: Antiparkinsonian activity in Nigra-lesioned rat assessed as number of turns at 0.348 umol/g, ip. It is filed as functional. In short, it runs like this:
as §2

For data set [10], the system named is Mus musculus. In words: Antiparkinsonian activity in caudectomized mouse assessed as duration of curvature at 0.003 umol/g, ip. It is filed as functional. The gist of the method: as §1
Data set [11] relates to Rattus norvegicus. The data set is described as follows: Antiparkinsonian activity in Nigra-lesioned rat assessed as number of turns per 83 mins at 0.003 umol/g, ip. In kind it is functional. In short, it runs like this:
as §2

Data set [12] concerns Mus musculus. In words: Antiparkinsonian activity in caudectomized mouse assessed as onset of curvature at 0.003 umol/g, ip. In kind it is functional. The gist of the method: as §1
The test system of data set [13] is Rattus norvegicus. In words: Antiparkinsonian activity in Nigra-lesioned rat assessed as number of turns per 98 mins at 0.087 umol/g, ip. In kind it is functional. The gist of the method:
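Male Sprague-Dawley rats given 6-hydroxydopamine stereotaxically into the right substantia nigra. Used ≥4 weeks post-lesion if they rotated away from the lesion after reference agonist (1.0 µg/g ip). Compounds given ip as hydrochloride salts in 0.9% saline, […], to the same six rats at 5-day intervals. Turns counted in automatic rotometers. Mean ± SE of total turns and duration.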

The subject of data set [14] is Rattus norvegicus. In words: Antiparkinsonian activity in Nigra-lesioned rat assessed as number of turns per 48 mins at 0.087 umol/g, ip. It is filed as functional. In short, it runs like this:
as §2

Data set [15] concerns Mus musculus. The data set is described as follows: Antiparkinsonian activity in caudectomized mouse assessed as duration of curvature at 0.305 umol/g, ip. It is filed as functional. The gist of the method:
as §1

Data set [16] has as its system Mus musculus. The data set is described as follows: Toxicity in caudectomized mouse assessed as mortality at 0.305 umol/g, ip. It is filed as organism-based. The note with it: in vivo. In short, it runs like this:
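Caudectomized mice, screened for postural response to la (1.0 µg/g), received hydrochloride ip in 0.9% saline. Deaths during behavioural observation were recorded; in one case eight mice were tested.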

The test system of data set [17] is Rattus norvegicus. In words: Antiparkinsonian activity in Nigra-lesioned rat assessed as number of turns per 79 mins at 0.087 umol/g, ip. It is filed as functional. In short, it runs like this: as §2

In the case of `CCCCCN(C)CCc1ccc(O)c(O)c1.Cl`, the Time came out at 3.8 min in the data set with Mus musculus [1]; 14.6 min with Mus musculus [2]; 20.6 min with Mus musculus [3]; 0 min with Mus musculus [4]; 2.5 min in the data set with Mus musculus [5].
In the case of `Cl.Oc1ccc(CCNCCc2ccccc2)cc1O`, the Time in the data set with Mus musculus [3] came to 0 min.
With `CCCCCNCCc1ccc(O)c(O)c1.Cl`, the Time in the data set on Mus musculus [3] came to 0 min.
For `CCCN(CCc1ccc(O)c(O)c1)CC(C)C.Cl`, the results for the Time in the data set with Mus musculus [6] and with Mus musculus [4] were 3.9 min and 10 min, respectively.
For `CC(C)CN(C)CCc1ccc(O)c(O)c1.Cl`, the Time in the data set with Mus musculus [1] is on record as 4 min; with Mus musculus [2] it was 3.6 min; in the data set on Mus musculus [3], 31.8 min; in the data set on Mus musculus [4], 0 min; in the data set with Mus musculus [5], 2.8 min.
In the case of `CCCCN(CCC)CCc1ccc(O)c(O)c1.Cl`, the Activity with Rattus norvegicus [7] is 552. In addition, the values for the Time in the data set on Mus musculus [6] and in the data set with Mus musculus [4] were 4.6 min and 6.5 min, respectively.
Consider `CC(C)CNCCc1ccc(O)c(O)c1.Cl`, for which the Time with Mus musculus [3] was 0 min.
`CCCCN(CCCC)CCc1ccc(O)c(O)c1.Cl`: the Time in the data set on Mus musculus [3] and in the data set with Mus musculus [8] was 0 min each time.
With `CCCCN(CCC)CCc1ccc2c(c1)OCO2.Cl`, the Activity with Rattus norvegicus [9] is listed as 0. Besides, the Time with Mus musculus [3] came out at 0 min.
On to `CN1CCc2cccc3c2[C@H]1Cc1ccc(O)c(O)c1-3` [APOMORPHINE], for which the figures for the Time with Mus musculus [10] and with Mus musculus [12] were 14.2 min and 5 min, respectively. For the same compound, the Activity with Rattus norvegicus [11] came out at 828.
With `CCCN(CCc1ccccc1)CCc1ccc(O)c(O)c1.Cl`, the Activity in the data set with Rattus norvegicus [13] was 1065. Further, the figures for the Time in the data set with Mus musculus [6] and in the data set on Mus musculus [4] were 5 min and 15.4 min, respectively.
Take `CCCCN(CCC)CCc1ccc(O)c(O)c1.I`: the Activity in the data set on Rattus norvegicus [14] is 457. Further, the Time in the data set on Mus musculus [6] turned out to be 3.5 min; with Mus musculus [4], 6.7 min.
With `CN(CCc1ccccc1)CCc1ccc(O)c(O)c1.Cl`, the Time with Mus musculus [2] worked out at 6.7 min; with Mus musculus [3], 21.2 min; with Mus musculus [4], 0 min.
As to `CCCCCN(CCCCC)CCc1ccc(O)c(O)c1.Cl`, the Time with Mus musculus [15] amounted to 0 min. In addition, in the data set with Mus musculus [16], the Activity result was “Toxic”.
With `CCCCCN(CCC)CCc1ccc(O)c(O)c1.I`, the Activity in the data set with Rattus norvegicus [17] is reported as 628. In addition, the results for the Time with Mus musculus [6] and with Mus musculus [4] were 4.2 min and 14 min, respectively.
